Experimental findings from paper PMC3356144 (Frontiers in Oncology, 2011) are described below.

In data set [1] the test system is LNCaP cells. Put plainly: Growth inhibition. It is filed as cell-based, human. The gist of the method: (§1)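 LNCaP seeded at 20,000 cells/well overnight in RPMI with 10% FBS, 1% L-glutamine, 1% pen/strep and 0.1 nM DHT. CWR22Rv1 (20,000/well), DU145 and PC-3 (5,000/well) seeded in the same medium without DHT. Treated with test compound in serum-free medium, five wells per concentration, for 48 h; vehicle was 0.001% DMSO. Viability read by WST-8 after 2 h at 450 nm (reference 655 nm). Initial-plating value subtracted, percent growth versus control calculated, GI50 derived; n = 5, SEM.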

The subject of data set [2] is CWR22Rv1 cells. The data set is described as follows: Growth inhibition. Format: cell-based. Conditions: Homo sapiens, CWR22Rv1, 48 h, CWR22Rv1 (CWR), 48 h treatment. The gist of the method:
as §1

Data set [3] deals with DU145 cells. The data set is described as follows: Growth inhibition. Format: cell-based. Conditions: Homo sapiens, DU-145, 48 h, DU145, 48 h treatment. The gist of the method:
as §1

Data set [4] has as its system PC-3 cells. The data set is described as follows: Growth inhibition. It is filed as cell-based. The following applies: Homo sapiens, PC-3, 48 h, PC-3, 48 h treatment. In outline:
as §1

The subject of data set [5] is LNCaP cells. The data set is described as follows: BrdU uptake assay, LNCaP. It is filed as cell-based, human. Conditions: 1 μM, 24 h. The gist of the method: (§2)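 Cells seeded overnight in six-well plates: LNCaP 500,000/well, DU145 and PC-3 200,000/well. Treated with 1 μM test compound in serum-free medium for 24 h, then BrdU pulsed 1 h. Cells trypsinized, fixed in 4% formaldehyde 10 min, permeabilized, and labelled with FITC anti-BrdU 1 h at 25°C. Analysed by flow cytometry against untreated control; n = 3, mean ± SEM.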

Data set [6] relates to DU145 cells. The data set is described as follows: BrdU uptake assay, DU145. Format: cell-based, human. The following applies: DU145, 1 μM, 24 h. The gist of the method: as §2
In data set [7] the test system is PC-3 cells. The data set is described as follows: BrdU uptake assay, PC-3. Format: cell-based, human. In outline:
as §2

Data set [8] concerns PC-3 cells. Put plainly: Cell cycle analysis by FACS, PC-3. Format: cell-based, human. Conditions: 1 μM. The gist of the method:
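PC-3 seeded at 200,000 cells/well in six-well plates overnight, then serum-starved 24 h. Treated with 1 μM test compound; controls kept in serum-free medium. Incubated 6, 24 or 48 h, then trypsinized, ethanol-fixed and analysed for cell-cycle distribution by FACS. Values averaged from three independent experiments.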

The test system of data set [9] is CWR22Rv1 cells. The data set is described as follows: Cell cycle analysis by FACS, CWR22RV1. It is filed as cell-based, human. Conditions: CWR22RV1, 24 h. Background: Flow cytometry measures light scatter and fluorescence of single cells or particles in a stream.
For data set [10], the system named is LNCaP cells. Put plainly: Cell cycle analysis by FACS, LNCaP. Format: cell-based, human.
Data set [11] concerns PC-3 cells. Put plainly: Analysis of actin disruption. It is filed as cell-based, human. In outline: (§3)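 PC-3 seeded at 100,000 cells/dish in RPMI with 10% FBS and left to adhere 48 h. LNCaP seeded at 200,000 cells/dish and left 24 h in RPMI with 10% FBS and 0.1 nM DHT. Medium replaced with test compound (250 nM–5 μM) for 2 h. Cells fixed in 4% formaldehyde 10 min, permeabilized with 0.1% Triton X-100 30 min, stained with Alexa Fluor–phalloidin 10 min, then imaged against untreated controls.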

The test system of data set [12] is LNCaP cells. Put plainly: Analysis of actin disruption. Conditions: 2 h, 250 nM up to highest dose 5 μM. It is filed as cell-based, human. The gist of the method:
as §3

Data set [13] deals with PC-3 cells. Put plainly: Chemotaxis assay. Conditions: IGF-1 attractant. Format: cell-based, human. The gist of the method: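 96-well Boyden chamber with 8-μm porous membrane. 200,000 PC-3 cells per upper well in serum-free medium with test compound. Lower wells held IGF-1 plus the same compound concentration; serum-free medium served as negative control. Incubated overnight at 37°C, 5% CO2. Membrane fixed and Diff-Quik stained, upper-surface cells scraped off, absorbance read at 595 nm; n = 5, mean ± SEM.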

The nature of a further data set: Solubility. Format: physicochemical.
The subject of data set [14] is PC-3 cells. The data set is described as follows: Cellular morphology after treatment. The following applies: PC-3, 1 μM, 24 h. It is filed as cell-based, human.
For data set [15], the target named is MLCP purified from pig aorta smooth muscle (Sus scrofa, UniProt P61292). Put plainly: MLCP/32P-MLC dephosphorylation inhibition assay. Format: biochemical. The gist of the method: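 MLCP purified from pig aorta (PP1C plus truncated 60-kDa MYPT1). Substrate was chicken gizzard LC20 pre-labelled with [γ-32P]ATP. Reaction: 0.5 μM 32P-LC20, 50 nM MLCP, 0.1 nM okadaic acid, 1 mM DTT, 0.03% Brij35, 25 mM MOPS pH 7.0, with varied compound. Run 10 min at 30°C, stopped with TCA/BSA, released 32P counted. No-enzyme set as 0% and uninhibited as 100%; duplicates; IC50 by nonlinear regression.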

Data set [16] has as its system human prostate cancer tissue. The data set is described as follows: Displacement of 17e staining of prostate tissue by calyculin A. It is filed as binding. Conditions: calyculin A 1 μM pretreatment 10 min, then 17e 10 μM 1 h. The gist of the method: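 Serial sections of human prostate tissue. One section stained with 10 μM test compound for 1 h. The adjacent section was pretreated with 1 μM calyculin A for 10 min before the same staining. Compound fluorescence intensity imaged and compared between paired sections.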

Structures are written as SMILES. “Also recorded” adds a separate entry of the source.

MLCP purified from pig aorta smooth muscle, sequence (P61292 2-327 limits assumed): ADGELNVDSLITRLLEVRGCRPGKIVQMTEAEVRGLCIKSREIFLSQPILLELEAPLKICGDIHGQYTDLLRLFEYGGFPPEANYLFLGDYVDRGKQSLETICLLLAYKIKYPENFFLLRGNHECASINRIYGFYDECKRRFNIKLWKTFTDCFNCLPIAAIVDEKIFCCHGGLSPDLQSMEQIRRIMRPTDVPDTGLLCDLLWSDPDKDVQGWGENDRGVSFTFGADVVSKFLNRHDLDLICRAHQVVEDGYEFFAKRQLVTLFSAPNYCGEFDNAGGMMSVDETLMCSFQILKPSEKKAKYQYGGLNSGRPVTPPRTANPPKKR

The term GI50 denotes the concentration at which growth is held to half of that of the control. High values mean lower sensitivity of the cells, low ones greater sensitivity of the cells. Consider `CN(C)c1cccc2c(S(=O)(=O)Oc3ccc(-c4csc(NC(=N)N)n4)cc3)cccc12` [17e, 5-dimethylamino-naphthalene-1-sulfonic acid 4-(2-guanidino-thiazol-4-yl)-phenyl ester], for which, in the data set with LNCaP cells [1] (CRPC lines (CWR22Rv1, DU145, PC-3) versus LNCaP), the “GI50 of CRPC cell lines compared to AD prostate cells” value was “four-fold lower”. Moreover, the 50% growth inhibitory concentration (GI50) in the data set with LNCaP cells [1] (Homo sapiens, LNCaP, 48 h, 48 h treatment) was around 2 µM; in the data set with CWR22Rv1 cells [2], around 0.5 µM; in the data set on DU145 cells [3] it was around 0.5 µM; in the data set on PC-3 cells [4], around 0.5 µM. In addition, the “DNA synthesis (BrdU incorporation)” value with LNCaP cells [5] is given as “unaffected”. For the same molecule, the “BrdU incorporation compared to control” value in the data set on DU145 cells [6] is ~ 40%; with PC-3 cells [7] (PC-3, 1 μM, 24 h), ~ 10%. For the same molecule, the “Reduction in DNA synthesis as measured by BrdU uptake” value in the data set with PC-3 cells [7] (PC-3) is on record as 10 fold. The Cell cycle effect entry was “increased S and G2/M populations” in the data set on PC-3 cells [8] (6 h); “complete cell cycle arrest in the G2/M phase” with PC-3 cells [8] (24 h); “G2/M arrest” in the data set with CWR22Rv1 cells [9]; “little change from control” in the data set with LNCaP cells [10]. Besides, in the data set with PC-3 cells [8] (48 h), the “Cell death (SubG1 population)” value is listed as “increase in cells death”. Also, in the data set with PC-3 cells [8] (through 48 h), the “Cell cycle effect (G2/M arrest persistence)” value is “continued unchanged”. The “Actin disruption compared to control” value in the data set on PC-3 cells [11] (PC-3, 2 h, 250 nM, 1 μM and 5 μM) is “increasing amounts of actin disruption”. For the same molecule, in the data set on PC-3 cells [11] (PC-3, 2 h treatment), the “Concentration at which actin disruption begins” value came out at 250 nM. Further, the F-actin disruption result in the data set with LNCaP cells [12] is recorded as “did not show any disruption of the F-actin network; also recorded: no actin disruption; also recorded: did not demonstrate any F-actin disruption”. In the data set with PC-3 cells [13] (3 μM), the “Migration of PC-3 cells” value was “reduced to the same level as wells that contained only serum free media”. Moreover, the “Migrated cells compared with IGF-1 alone” value in the data set with PC-3 cells [13] (5 μM) is “three times fewer cells”. Besides, the “Migration of PC-3 cells through the membrane” value in the data set with PC-3 cells [13] (increasing drug concentrations) is “dose dependent decrease”. Moreover, the “Solubility (relative)” value in “Solubility” is recorded as “higher solubility”. Further, the Cellular morphology entry with PC-3 cells [14] is listed as “became more spherical”.
In general, IC50 refers to the concentration needed to halve the response being measured. A low value points to inhibition by little substance. Molecule `COc1ccc(-c2csc(N=C(N)N)n2)cc1` [13m, N-[4-(4-methoxy-phenyl)-thiazol-2-yl]-guanidine] gave a 50% inhibitory concentration (IC50) in [15] of 840 µM.
For `N=C(N)Nc1nc(-c2ccc(NC(=O)c3ccc4ccccc4c3)cc2)cs1` [13h, naphthalene-2-carboxylic acid [4-(2-guanidino-thiazol-4-yl)-phenyl]-amide], the “Solubility (relative)” value in the data set “Solubility” is on record as “much lower solubility than 17e”.
Consider `COC[C@@H]([C@H](O)[C@H](O)C(=O)NCC[C@H](C)c1nc(/C=C/C[C@@H]2O[C@]3(C[C@@H](O)[C@@H]2C)O[C@H]([C@H](C[C@H](O)[C@H](C)[C@H](O)[C@H](C)/C=C(C)/C(C)=C/C=C/C(C)=C\C#N)OC)[C@H](OP(=O)(O)O)C3(C)C)co1)N(C)C` [calyculin A], for which, in data set [16], the “Reduction in fluorescence intensity due to 17e (17e binding)” value worked out at 60%.
`Nc1nc(-c2ccc(OC(=O)c3ccc(-c4ccccc4)cc3)cc2)cs1` [14a, biphenyl-4-carboxylic acid 4-(2-amino-thiazol-4-yl)-phenyl ester] displayed a concentration for half-maximal inhibition (IC50) in data set [15] of 485 µM.
`COc1cccc(-c2ccc(C(=O)Oc3ccc(-c4csc(NC(=N)N)n4)cc3)cc2)c1` [10a, 3′-methoxy-biphenyl-4-carboxylic acid 4-(2-guanidino-thiazol-4-yl)-phenyl ester] registered an IC50 in [15] of 12 µM. Also, the “Solubility (relative)” value in “Solubility” is “much lower solubility than 17e”.
For the molecule `N=C(N)Nc1nc(-c2ccc(OC(=O)c3ccc(-c4ccccc4)cc3)cc2)cs1` [13a, biphenyl-4-carboxylic acid 4-(2-guanidino-thiazol-4-yl)-phenyl ester], the IC50 in data set [15] stood at 74 µM.
